Screening results from PubChem BioAssay.
Pf Dd2 inh – blocks growth of Plasmodium falciparum Dd2 parasites. P. falciparum Dd2 growth, SYBR Green, 72 h; active compounds read low. activity change, % at 10 µM. 2.3% of 94,000 active. AID 1159554; in the data active = activity change below about -80%; inconclusive = no clear call, values can overlap the other calls
T cruzi growth-1 – blocks T. cruzi growth in NIH3T3 culture. T. cruzi beta-gal in NIH3T3, GalScreen luminescence, 90 h. inhibition, % at 8.34 µM. 5.9% of 77,000 active. AID 624255;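 active = mean inhibition above about 93%, with at least 55% of replicates each passing it, limit read from the data, passing the limit was not always enough; inconclusive = only one of those two conditions holds; inactive = neither condition holds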
KDM4C inh – KDM4C (human) demethylase inhibition; inhibition, % at 12.5 µM; 0.15% of 96,000 active; GST-KDM4C 2-372, H3K9me3 peptide, LANCE TR-FRET;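 active = mean replicate inhibition above about 25%, with at least 55% of replicates also reaching it, limit read from the data, passing the limit was not always enough; inconclusive = only one of those two conditions met; inactive = neither condition met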
Target sequence (Q9H3R0 2-372 limits assumed): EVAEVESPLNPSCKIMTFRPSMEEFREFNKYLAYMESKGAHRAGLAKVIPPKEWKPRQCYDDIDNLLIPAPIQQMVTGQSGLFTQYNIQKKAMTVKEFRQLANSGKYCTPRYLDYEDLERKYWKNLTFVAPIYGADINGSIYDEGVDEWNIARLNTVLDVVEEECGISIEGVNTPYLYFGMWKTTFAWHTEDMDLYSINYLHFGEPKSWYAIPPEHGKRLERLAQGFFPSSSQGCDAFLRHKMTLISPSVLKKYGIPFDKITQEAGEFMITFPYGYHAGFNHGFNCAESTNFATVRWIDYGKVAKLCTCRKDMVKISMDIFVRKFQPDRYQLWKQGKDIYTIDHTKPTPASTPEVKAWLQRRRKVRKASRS
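reagent = H3K9me3 peptide substrate, Fe(II), 2-oxoglutarate | system = GST-tagged GASC-1 (JMJD2C) catalytic fragment, aa 2-372 | amount = enzyme final amount 10 nM | read-out = Fall in 671/618 emission ratio as inhibition | medium = HEPES buffer, pH 7.5, plus ascorbate | schedule = 30 min reaction, 60 min detection, RT | measured by = LANCE TR-FRET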
IDH1 R132H inh – inhibitors of human IDH1 R132H; IDH1 R132H reductase, diaphorase/resazurin fluorescence, 60 min; inhibition, % at 10 µM; 0.18% of 70,000 active; AID 624101; in the data active = inhibition above about 34%; inconclusive = no clear call, values can overlap the other calls; inactive = below about 11%
Target sequence (O75874 whole entry R132H): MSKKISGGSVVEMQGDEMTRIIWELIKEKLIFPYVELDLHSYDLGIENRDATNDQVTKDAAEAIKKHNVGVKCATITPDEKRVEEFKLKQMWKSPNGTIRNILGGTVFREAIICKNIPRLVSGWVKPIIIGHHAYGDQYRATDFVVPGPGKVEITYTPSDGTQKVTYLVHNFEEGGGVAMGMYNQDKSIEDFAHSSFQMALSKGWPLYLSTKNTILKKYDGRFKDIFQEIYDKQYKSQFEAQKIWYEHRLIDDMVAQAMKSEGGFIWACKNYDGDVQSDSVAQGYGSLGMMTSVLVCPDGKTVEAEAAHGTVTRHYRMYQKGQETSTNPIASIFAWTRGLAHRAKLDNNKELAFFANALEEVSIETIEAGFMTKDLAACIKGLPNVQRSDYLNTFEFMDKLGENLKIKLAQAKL
T cruzi growth-2 – inhibitors of T. cruzi proliferation; shares compounds with T cruzi growth-1; T. cruzi beta-gal in NIH3T3, GalScreen luminescence, 90 h; inhibition, % at 8.35 µM; 72% of 5,600 active; AID 651739;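 active = mean replicate inhibition above about 95% and at least 55% of replicates individually reaching it, limit read from the data; inconclusive = only one of the two criteria is met; inactive = neither criterion is met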
T cruzi growth-3 – Trypanosoma cruzi proliferation inhibition; AID 651740; T. cruzi beta-gal in NIH3T3, GalScreen luminescence, 90 h; shares compounds with T cruzi growth-1; 21% of 5,600 active; inhibition, % at 2.09 µM;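 active = mean inhibition above about 95%, with at least 55% of replicates also reaching it, limit read from the data; inconclusive = meets just one of the two conditions; inactive = meets neither condition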
NIH3T3 tox – cytotoxicity in mouse NIH/3T3 fibroblasts; cytotoxicity (signal decrease), % at 8.35 µM; shares compounds with T cruzi growth-1; NIH/3T3 viability, CellTiter-Glo ATP luminescence, 90 h; 14% of 5,600 active;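 active = mean signal decrease across replicates above about 35% based on untreated-well scatter, with enough replicates individually passing, limit read from the data; inconclusive = no rule stated though some were filed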
NIH3T3 tox 2 – cytotoxicity in mouse NIH/3T3 fibroblasts. shares compounds with T cruzi growth-1. NIH/3T3 viability, CellTiter-Glo ATP luminescence, 90 h. inhibition, % at 24.9 µM. 56% of 5,600 active. AID 651744;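 active = mean loss of cell viability signal at or above a set limit, and enough replicates individually reaching it; inconclusive = meets only the mean limit or only the replicate share; inactive = meets neither condition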
Large screens that a line does not name were inactive (follow-up assays come after a bar, where shown). An excerpt weighted towards active compounds, which were near 5.8% of everything screened.

Cc1ccc(S(=O)(=O)Nc2ccc3c(c2)C(=O)N([C@@H](C)CO)C[C@@H](C)[C@@H](CN(C)C(=O)NC2CCCCC2)OCCCC[C@@H](C)O3)cc1	T cruzi growth-1 101 | T cruzi growth-2 99 | T cruzi growth-3 inactive | NIH3T3 tox inactive | NIH3T3 tox 2 inactive
C[C@@H]1CN([C@@H](C)CO)C(=O)Cc2cc(NC(=O)Nc3ccc(F)cc3)ccc2O[C@@H]1CN(C)Cc1ccncc1	none (no result: KDM4C inh)
COc1ccccc1C#Cc1ccc2c(c1)O[C@H](CN(C)Cc1ccccc1)[C@H](C)CN([C@H](C)CO)S2(=O)=O	T cruzi growth-1 121 | T cruzi growth-2 104 | T cruzi growth-3 inactive | NIH3T3 tox inactive | NIH3T3 tox 2 inactive
CO[C@H]1CN(C)C(=O)c2ccc(NC(=O)C3CCCC3)cc2OC[C@H](C)N(CC2CC2)C[C@H]1C	none (no result: Pf Dd2 inh, T cruzi growth-1)
COc1cccc(NC(=O)N(C)C[C@H]2Oc3ncc(C#Cc4ccc(F)cc4)cc3C(=O)N([C@@H](C)CO)C[C@@H]2C)c1	T cruzi growth-1 121.0 (no result: IDH1 R132H inh) | T cruzi growth-2 105.8 | T cruzi growth-3 100.1 | NIH3T3 tox inactive | NIH3T3 tox 2 37.6
COc1ccc(CN(C)C[C@@H]2Oc3ccc(NS(=O)(=O)c4ccc(OC)cc4)cc3CC(=O)N([C@H](C)CO)C[C@H]2C)cc1	T cruzi growth-1 105 | T cruzi growth-2 103 | T cruzi growth-3 inactive | NIH3T3 tox inactive | NIH3T3 tox 2 inactive
CO[C@@H]1CN(C)C(=O)c2cc(NS(C)(=O)=O)ccc2OC[C@H](C)N(C(=O)CC2CC2)C[C@H]1C	none
C[C@H](CO)N1C[C@H](C)[C@H](CN(C)S(=O)(=O)c2cccs2)Oc2ccc(NC(=O)Nc3ccc(C(F)(F)F)cc3)cc2C1=O	T cruzi growth-1 114.9 (no result: IDH1 R132H inh) | T cruzi growth-2 103.1 | T cruzi growth-3 inactive | NIH3T3 tox inactive | NIH3T3 tox 2 99.6
C[C@@H]1CN([C@@H](C)CO)C(=O)CCCn2cc(nn2)CO[C@@H]1CN(C)C(=O)c1cc(-c2ccccc2)on1	none
COc1ccc(NC(=O)N2[C@@H]3CNC[C@H]2C3c2ccc(-c3ccc(F)cc3)cc2)cc1 (stereo partly specified)	none (no result: T cruzi growth-1, IDH1 R132H inh)
Cc1noc(C)c1NC(=O)Nc1ccc2c(c1)C(=O)N(C)[C@@H]1CC[C@H](CC(=O)N[C@H]3CCN(Cc4ccccc4)C3)O[C@@H]1CO2	T cruzi growth-1 109.1 (no result: IDH1 R132H inh) | T cruzi growth-2 inactive | T cruzi growth-3 inactive | NIH3T3 tox inactive | NIH3T3 tox 2 inactive
C/C=C/c1ccc([C@H]2[C@@H](CO)N3CCCCN(C(=O)Nc4cc(F)ccc4F)C[C@H]23)cc1	T cruzi growth-1 101.8 (no result: IDH1 R132H inh) | T cruzi growth-2 110.7 | T cruzi growth-3 inactive | NIH3T3 tox inactive | NIH3T3 tox 2 103.9
O=C(C[C@@H]1CC[C@@H]2[C@H](COC[C@@H](O)CN2Cc2ccccc2)O1)N[C@@H]1CCN(Cc2ccccc2)C1	T cruzi growth-1 inconclusive (no result: IDH1 R132H inh) | T cruzi growth-2 inconclusive | T cruzi growth-3 inactive | NIH3T3 tox inactive | NIH3T3 tox 2 inactive
CN1C(=O)c2cc(NC(=O)c3cccs3)ccc2OC[C@H]2O[C@H](CC(=O)NCC3CC3)CC[C@H]21	none (no result: IDH1 R132H inh)
CCN(C[C@@H]1N[C@@H](CO)[C@H]1c1ccc(-c2ccc(F)cc2)cc1)C(=O)CN(C)C	Pf Dd2 inh -81, T cruzi growth-1 109 (no result: IDH1 R132H inh) | T cruzi growth-2 100 | T cruzi growth-3 inactive | NIH3T3 tox inconclusive | NIH3T3 tox 2 104
C[C@@H]1CN([C@@H](C)CO)C(=O)Cc2cc(NC(=O)Nc3ccc4c(c3)OCO4)ccc2O[C@H]1CN(C)Cc1ccc(C(=O)O)cc1	none (no result: T cruzi growth-1)
C[C@H]1CN([C@@H](C)CO)C(=O)c2cccc(NS(=O)(=O)c3ccc(Cl)cc3)c2O[C@H]1CN(C)S(=O)(=O)c1ccc(F)cc1	none (no result: IDH1 R132H inh)
C[C@@H]1CN([C@@H](C)CO)S(=O)(=O)c2ccc(C#CCN(C)C)cc2O[C@@H]1CN(C)S(C)(=O)=O	none (no result: Pf Dd2 inh)
C[C@@H]1CCCCO[C@H](CN(C)C(=O)Nc2ccc(F)cc2)[C@H](C)CN([C@H](C)CO)C(=O)c2cc(NC(=O)CCC(F)(F)F)ccc2O1	T cruzi growth-1 98 (no result: IDH1 R132H inh) | T cruzi growth-2 inactive | T cruzi growth-3 inactive | NIH3T3 tox inactive | NIH3T3 tox 2 32
CN(C)CC(=O)N1[C@@H]2c3ccc(-c4ccccc4)c(=O)n3C[C@@H]2[C@@H](CO)[C@@H]1C(=O)NC1CCC1	T cruzi growth-1 active (no result: Pf Dd2 inh, IDH1 R132H inh) | T cruzi growth-2 inactive | T cruzi growth-3 inactive | NIH3T3 tox inactive | NIH3T3 tox 2 inactive
C[C@H](CO)N1C[C@H](C)[C@H](CN(C)C(=O)Nc2ccccc2)Oc2ncc(C#CC3CCCC3)cc2C1=O	none (no result: IDH1 R132H inh)
COc1ccccc1C#Cc1ccc2c(c1)O[C@@H](CN(C)Cc1ccccc1)[C@H](C)CN([C@H](C)CO)S2(=O)=O	T cruzi growth-1 118 | T cruzi growth-2 inconclusive | T cruzi growth-3 112 | NIH3T3 tox 45 | NIH3T3 tox 2 106
COc1cccc(-c2ccc3c(c2)O[C@@H](CN(C)C(=O)C2CCCCC2)[C@H](C)CN([C@@H](C)CO)S3(=O)=O)c1	T cruzi growth-1 112 (no result: IDH1 R132H inh) | T cruzi growth-2 105 | T cruzi growth-3 inactive | NIH3T3 tox inactive | NIH3T3 tox 2 90
Cc1ccc(S(=O)(=O)N(C)C[C@@H]2OCCCC[C@@H](C)Oc3ccc(NC(=O)C4CCCCC4)cc3C(=O)N([C@@H](C)CO)C[C@@H]2C)cc1	none
Cc1ccccc1S(=O)(=O)N1[C@H](C#N)[C@H](c2ccc(C#CC3CCCCC3)cc2)[C@@H]1CO	none (no result: IDH1 R132H inh)
C[C@@H]1CCCCO[C@H](CN(C)C(=O)Nc2ccccc2)[C@H](C)CN([C@@H](C)CO)C(=O)c2cc(NS(=O)(=O)c3ccc(Cl)cc3)ccc2O1	T cruzi growth-1 inconclusive | T cruzi growth-2 101.2 | T cruzi growth-3 inactive | NIH3T3 tox inactive | NIH3T3 tox 2 inactive
COc1cccc(-c2ccc3c(c2)O[C@H](CN(C)C(=O)C2CCCCC2)[C@H](C)CN([C@H](C)CO)S3(=O)=O)c1	T cruzi growth-1 115 (no result: IDH1 R132H inh) | T cruzi growth-2 106 | T cruzi growth-3 98 | NIH3T3 tox 44 | NIH3T3 tox 2 87
N#Cc1ccc(-c2ccc([C@H]3[C@@H](CO)N4CCCCN(S(=O)(=O)c5ccccc5)C[C@H]34)cc2)cc1	T cruzi growth-1 117 (no result: IDH1 R132H inh) | T cruzi growth-2 113 | T cruzi growth-3 inactive | NIH3T3 tox inactive | NIH3T3 tox 2 71
CCCNC(=O)N1CCC2(CC1)CN(Cc1cccc(OC)c1)[C@H](CO)c1[nH]c3cc(OC)ccc3c12	none (no result: T cruzi growth-1, IDH1 R132H inh)
